High-throughput results: PubChem BioAssay, several laboratories
Hits are enriched below; roughly 4.3% of the tested compounds scored in any of these assays.
SR-BI DiI inh = mouse SR-BI HDL lipid transfer inhibition. Q61009. ldlA[mSR-BI] CHO cells, DiI-HDL uptake fluorescence, 3 h. inhibition, % at 12.5 µM. hit rate 0.96% among 320,000. AID 488896;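 active = mean replicate inhibition of at least 70% and a set share of replicates each scoring 70 or more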;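 note: 0% = median of neutral control wells and 100% = median of positive control wells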
Target sequence (Q61009 whole entry, looked up): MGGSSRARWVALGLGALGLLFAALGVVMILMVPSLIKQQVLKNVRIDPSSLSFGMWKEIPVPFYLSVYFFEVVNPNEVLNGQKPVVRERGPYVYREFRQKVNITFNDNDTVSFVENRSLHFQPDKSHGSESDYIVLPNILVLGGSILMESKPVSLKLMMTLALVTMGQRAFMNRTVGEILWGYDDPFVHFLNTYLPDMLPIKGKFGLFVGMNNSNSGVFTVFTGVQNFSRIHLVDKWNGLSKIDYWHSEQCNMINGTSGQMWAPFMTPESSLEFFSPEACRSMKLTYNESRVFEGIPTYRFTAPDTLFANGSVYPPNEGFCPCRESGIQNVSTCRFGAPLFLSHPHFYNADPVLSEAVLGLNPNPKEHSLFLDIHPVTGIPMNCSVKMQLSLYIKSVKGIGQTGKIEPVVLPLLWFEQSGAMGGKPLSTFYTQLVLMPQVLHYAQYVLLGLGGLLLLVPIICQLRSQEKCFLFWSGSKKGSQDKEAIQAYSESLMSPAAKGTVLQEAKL
CR mimetic SO = yeast age-related superoxide inhibition as caloric restriction mimetic; S. cerevisiae aged cells, superoxide DHE fluorescence; stronger effect = lower value; superoxide response (% of plate mean), % at 10 µM; hit rate 0.18% among 330,000;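 active = superoxide response under a set limit, about three screen SD below normal, cut at about 65% in these data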;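 note: yeast aged for seven days with compound at 30 °C before DHE staining; 100% = average MFI of all compound-treated wells on the plate with controls excluded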
SMARCA2 act = SMARCA2 function activation, primary screen. AID 652017. hit rate 1% among 370,000. activation, % at 9.1 µM. MG213 cells, MMTV-luciferase reporter, dexamethasone, overnight; in the data active = activation above about 7.8%;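 note: 0% = vehicle wells and 100% = reference activator wells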
Lipid droplet = hepatic lipid droplet formation modulation; AML12 mouse hepatocytes, oleate lipid droplets, BODIPY imaging; inhibition, % at 6.5 µM; hit rate 0.4% among 240,000;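 active = lipid droplet intensity inhibited by at least 50%, with more than 500 cells counted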
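Material – AML12 mouse liver cells · Also added – oleate loading, 100 µM · Compound dosing – 6.5 µM single-point dosing · Times – overnight treatment with compound plus oleate · Measured by – fluorescence imaging, 20x objective, two fields per well · Read-out – percent inhibition of filter-corrected integrated lipid droplet intensity per well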
AHR act = activators of human aryl hydrocarbon receptor; hit rate 2.5% among 320,000; AHR-responsive luciferase reporter cells, luminescence; P35869; activation, % at 5 µM; in the data active = activation above about 47%;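 note: 0% = vehicle wells and 100% = reference agonist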
SR-BI DiI-HDL act = SR-BI HDL lipid transfer activation; activation, % at 12.5 µM; hit rate 0.096% among 320,000; CHO ldlA[mSR-BI] cells, DiI-HDL uptake fluorescence, 3 h; 100 = double the neutral-control signal;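 active = mean replicate activation of at least 60% and every replicate at or above 60%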;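 note: 0% = median plate neutral-control signal and 100% = twice that signal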
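Test system: SR-BI-overexpressing, LDLR-lacking CHO cells; Also added: labelled HDL, 10 µg/mL; Measured by: bottom-read cell fluorescence after medium removal, ex 550/em 595 nm; Timing: 3 h uptake period with compound, 37 °C; Buffer or medium: F12, 0.5% BSA, 25 mM HEPES; Doses: single compound concentration, delivered by pin transfer.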
Hep lipid conf = hepatic lipid droplet formation inhibition, confirmed. shares compounds with Lipid droplet. AML12 mouse hepatocytes, BODIPY lipid droplet imaging; droplets induced with 100 µM oleic acid. inhibition, % at 5.2 µM. hit rate 65% among 870;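 active = inhibition of lipid droplet metric at least 50%, with more than 300 cells in each of four replicates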;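 note: plate controls were DMSO with oleic acid for no effect and 5 µM Triacsin-C for full effect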
AML12 cytotox = toxic to AML12 mouse hepatocytes in counter-screen; AID 463200; shares compounds with Lipid droplet; DAPI nuclear morphology cytotoxicity imaging; stronger effect = higher value; cells fed 100 µM oleate overnight; z-score at 5 µM; hit rate 3% among 870; in the data active = z-score above about 6.3;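 note: compound exposure lasted overnight at 37 °C before fixation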
AML12 tox conf = confirmation of cytotoxicity in AML12 mouse hepatocytes; shares compounds with Lipid droplet; AML12 mouse hepatocyte viability, ATP luminescence; cells loaded with 100 µM oleic acid; cytotoxicity, % at 50 µM; 530 tested, under 10 active; AID 463219;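 active = cytotoxicity above 50% in each of four replicates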;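 note: compound exposure lasted overnight at 37 °C before the ATP read; 0% = DMSO-treated cells and 100% = wells with no cells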
An asterisk follows results filed as active; / = not tested or not shown.

SMILES | SR-BI DiI inh | CR mimetic SO | SMARCA2 act | Lipid droplet | AHR act | SR-BI DiI-HDL act | Hep lipid conf | AML12 cytotox | AML12 tox conf
COc1ccccc1N=Nc1c(C)[nH]n(-c2ccccc2)c1=O | -43 | 97 | -2 | 56* | 19 | 43 | 4 | 0.029 | /
S=c1[nH]nc(-c2cc(-c3ccccc3)n[nH]2)n1N=Cc1c[nH]c2ccccc12 | / | / | 4 | / | / | / | / | / | /
C=CCOc1ccc(-c2nc3c(c(=O)[nH]c(=O)n3Cc3ccccc3)n2CCCOC)cc1 | -2 | 103 | 0 | 56* | 4 | 2 | 65* | 0.3 | 11
CCc1nc2oc3ccccc3c(=O)c2c(=O)n1CCOC | -21 | 89 | 3 | / | 19 | 21 | / | / | /
COC(=O)C1CN(Cc2ccc(C)cc2)CCS(=O)(=O)N1Cc1cn(Cc2ccc(Cl)cc2)nn1 (configuration not stated) | / | / | -4 | / | / | / | / | / | /
Cc1ccc(-c2nnc(OCc3cccnc3)c3ccccc23)cc1 | 45 | 83 | -1 | 67* | 21 | -45 | 86* | 0.77 | 15
CCCCN1CN2Cc3cc(OC)ccc3C2CS1(=O)=O (configuration not stated) | / | / | -3 | / | / | / | / | / | /
C/C(=N\OC(=O)c1ccc(Br)cc1)c1ccccn1 | -26 | 90 | 0 | 26 | 7 | 26 | / | / | /
COCc1ccc(C(=O)NC2CCCc3c2cnn3-c2ccc(C)c(C)c2)o1 (configuration not stated) | 24 | 105 | -5 | 61* | 0 | -24 | 100* | 0.58 | 13
Cc1ccc(-c2c(C)nn3c(N4CCOCC4)cc(C)nc23)cc1 | 1 | 106 | 3 | 71* | / | -1 | 108* | 0.36 | 4
O=C(Nc1ccccc1)c1ccc(NCC2CCCO2)c(S(=O)(=O)N2CCOCC2)c1 (configuration not stated) | 9 | 93 | -2 | 51* | 12 | -9 | 21 | 0.057 | /
COc1cccc(CNC(=O)Cn2c(-c3ccccc3)cc(C(C)=O)c2C)c1 | / | / | -7 | / | / | / | / | / | /
Cc1ccc(NC(=O)[C@@H]2CC(=O)O[C@@H]2c2ccccc2)c(C)c1 | / | / | -5 | / | / | / | / | / | /
COc1cc(/C=C\C(=O)OCn2nnc3ccccc3c2=O)cc(OC)c1OC | 55 | 89 | 0 | 57* | 0 | -55 | 25 | -0.6 | /
Cc1ccc(C(=O)C2CCN(CC(=O)NC(C)C)CC2)cc1 | / | / | -3 | / | / | / | / | / | /
COC(=O)C1CN(Cc2cn(CCC3OCCO3)nn2)CCS(=O)(=O)N1Cc1ccc(F)cc1 (configuration not stated) | / | / | -3 | / | / | / | / | / | /
COc1ccc(OC)c(CN2C(=O)CSCCC2(C)c2nnnn2C2CCCC2)c1 (configuration not stated) | / | / | 0 | / | / | / | / | / | /
COc1cccc(C(=O)N[C@H](C(=O)N2CCC[C@H]2C(=O)NCc2ccccc2)C(C)C)c1 | / | / | 7 | / | / | / | / | / | /
Cc1cc(C=O)c(O)cc1O | -20 | 91 | 0 | 51* | 2 | 20 | 27 | -0.29 | /
OC(c1nc2ccccc2[nH]1)C(O)c1nc2ccccc2[nH]1 (configuration not stated) | -3 | 102 | -2 | 4 | 7 | 3 | / | / | /
COc1nccnc1NS(=O)(=O)c1ccc(NCc2cc(Br)ccc2O)cc1 | / | 106 | 5 | 64* | 4 | / | 15 | -0.0013 | /
CC(C)c1ccc(NC(=O)CSc2nc3ccccc3nc2N2CCCC2)cc1 | -21 | 83 | -4 | 70* | 3 | 21 | 105* | 0.32 | 6
COc1ccc(CCNC(=O)c2cc3c(F)cccc3s2)cc1OC | 16 | 98 | -2 | 77* | 1 | -16 | 74* | -0.2 | 3
Cc1[nH]c2ccccc2c1/C=N/Nc1ccccc1[N+](=O)[O-] | 129* | 92 | -2 | 85* | 29 | -129 | 114* | 0.4 | /
CC(C)C[C@H]1COc2ccc(Cl)cc2S(=O)(=O)N1Cc1cn(Cc2ccc(C(F)(F)F)cc2)nn1 | / | / | -2 | / | / | / | / | / | /
SMILES | SR-BI DiI inh | CR mimetic SO | SMARCA2 act | Lipid droplet | AHR act | SR-BI DiI-HDL act | Hep lipid conf | AML12 cytotox | AML12 tox conf
Cc1nnc(SCC(=O)Nc2cc(-c3cc(C)c(C)cc3C)nn2-c2ccccc2)s1 | 31 | 108 | -2 | 78* | 104* | -31 | 89* | -0.66 | -7
COC(=O)C1=C(C)N(C)C(=NCc2ccc3c(c2)OCO3)NC1c1cccc(C(F)(F)F)c1 (configuration not stated) | / | / | -8 | / | / | / | / | / | /
CCCCCCC(=O)Nc1ccc(Cl)cn1 | -18 | 108 | 2 | 1 | -1 | 18 | / | / | /
Cc1cc(=O)oc2cc(OCC(=O)NC3CCN(Cc4ccccc4)CC3)c(Cl)cc12 | 12 | 91 | -2 | 63* | -1 | -12 | 13 | -1.2 | /
CCCCN1C(=O)/C(=C/C=C2\Oc3ccccc3N2CC)SC1=S | 89* | / | -5 | 69* | / | -89 | 113* | -0.5 | 14
CN(C(=O)CSc1cc(C(=O)c2nccn2C)c2ccccc2n1)c1ccccc1 | / | 109 | -3 | 81* | 3 | / | -16 | -0.019 | /
CCN(CC)S(=O)(=O)c1cc(NC(=O)C(C)OC(=O)c2[nH]c(C)c(C(C)=O)c2C)ccc1C (configuration not stated) | 57 | 108 | -1 | 128* | 2 | -57 | 51 | -0.37 | /
Cc1[nH]n(-c2ccccc2)c(=O)c1N=Nc1ccc(C(=O)O)cc1 | 12 | 92 | -2 | 51* | 16 | -12 | 31 | -0.38 | /
O=C(N[C@H](C(=O)N1CCC[C@H]1C(=O)NCCc1ccccc1Cl)C1CCCCC1)c1ccc(Cl)c(Cl)c1 | / | / | -4 | / | / | / | / | / | /
Cc1cc(C(=O)N[C@@H](c2ccccc2)[C@]2(C)C[C@H]2[C@@H](C)C(=O)Nc2ccc3ccccc3c2)no1 | 2 | 124 | 0 | 96* | -1 | -2 | 101* | 0.52 | /
CCOC(=O)C1CCN(C(=O)C2(NC(=O)Nc3ccccc3C)CCCCC2)CC1 | -3 | 99 | 0 | 81* | 1 | 3 | 98* | -0.28 | 5
COc1ccc(N/C=C(\C=C\C#N)S(=O)(=O)c2ccccc2)cc1 | 23 | 98 | -2 | -1 | 4 | -23 | / | / | /
Cc1cc(Nc2ccccc2)nc(-c2ccccc2O)n1 | 63 | 92 | 4 | 13 | 20 | -63 | / | / | /
O=C1N=c2ccc(Br)cc2=C1c1sc(=O)[nH]c1O | / | 153 | / | -1 | 64* | / | / | / | /
CCOc1ccccc1-c1cc(C(=O)N/N=C/c2ccc(O)c(OC)c2)c2ccccc2n1 | 0 | 103 | -4 | 50* | 21 | 0 | 72* | 0.3 | 30
